Test results as given in ChEMBL document CHEMBL2086376, “Total synthesis of 2''',5'''-diepisilvestrol and its C1''' epimer: key structure activity relationships at C1''' and C2'''” (J Nat Prod, 2012).
Calls of active or inactive are those of the source. No cut-off for these calls is given here.

Experiments:
Oryctolagus cuniculus = species on record: Oryctolagus cuniculus; assay: Inhibition of translation in rabbit reticulocyte lysate by luciferase assay; assay type: functional
Method in brief: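 Cell-free translation in rabbit reticulocyte lysate, final KCl 135 mM, programmed with 8 μg/mL capped FF/HCV/Ren bicistronic mRNA. Firefly and Renilla luciferase activities were the read-out.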

Leukemia cell = assay: Anticancer activity in patient with chronic lymphocytic leukemia; assay type: functional; conditions: Homo sapiens, read-out: LC50 (the source's name)
[1] = Cytotoxicity against human breast cancer cells; assay type: functional; conditions: Cancer cell lines, read-out: ED50 (the source's name)
[2] = Cytotoxicity against human lung cancer cells; assay type: functional; conditions: Cancer cell lines, read-out: ED50 (the source's name)
A549 = assay: Cytotoxicity against human A549 cells; assay type: functional, cell-based
[3] = Cytotoxicity against human colon cancer cells; assay type: functional, cell-based; conditions: Cancer cell lines

Compound	inhibition (Oryctolagus cuniculus)	EC50 [1] [nM]	EC50 [2] [nM]	further results
COC(=O)[C@H]1[C@@H](O)[C@@]2(O)c3c(OC)cc(O[C@@H]4O[C@@H]([C@@H](O)CO)CO[C@@H]4OC)cc3O[C@@]2(c2ccc(OC)cc2)[C@@H]1c1ccccc1	Active			
COC(=O)[C@H]1[C@@H](O)[C@@]2(O)c3c(OC)cc(O[C@@H]4O[C@@H]([C@H](O)CO)CO[C@H]4OC)cc3O[C@@]2(c2ccc(OC)cc2)[C@@H]1c1ccccc1 [SILVESTROL]		1.5	1.2	CC50 (Leukemia cell): 6.9 nM
COC(=O)[C@H]1[C@@H](O)[C@@]2(O)c3c(OC)cc(O[C@@H]4O[C@@H]([C@@H](O)CO)CO[C@H]4OC)cc3O[C@@]2(c2ccccc2)[C@@H]1c1ccccc1				IC50 (A549): 130 nM; IC50 [3]: 10 nM

Further lines, with some results ahead:

inhibition (Oryctolagus cuniculus)	Compound	EC50 [1] [nM]	EC50 [2] [nM]	further results
inactive	COC(=O)[C@H]1[C@@H](O)[C@@]2(O)c3c(OC)cc(O[C@H]4O[C@@H]([C@@H](O)CO)CO[C@@H]4OC)cc3O[C@@]2(c2ccc(OC)cc2)[C@@H]1c1ccccc1			
Active	COC(=O)[C@H]1[C@@H](O)[C@@]2(O)c3c(OC)cc(O[C@@H]4O[C@@H]([C@H](O)CO)CO[C@@H]4OC)cc3O[C@@]2(c2ccc(OC)cc2)[C@@H]1c1ccccc1	1.5	1.2	
